Measurements of several laboratories.
Lines come from different studies, so protocols differ.
Target: Receptor-interacting serine/threonine-protein kinase 1 (RIPK1, Homo sapiens, UniProt Q13546)
One construct used (Q13546 1-671): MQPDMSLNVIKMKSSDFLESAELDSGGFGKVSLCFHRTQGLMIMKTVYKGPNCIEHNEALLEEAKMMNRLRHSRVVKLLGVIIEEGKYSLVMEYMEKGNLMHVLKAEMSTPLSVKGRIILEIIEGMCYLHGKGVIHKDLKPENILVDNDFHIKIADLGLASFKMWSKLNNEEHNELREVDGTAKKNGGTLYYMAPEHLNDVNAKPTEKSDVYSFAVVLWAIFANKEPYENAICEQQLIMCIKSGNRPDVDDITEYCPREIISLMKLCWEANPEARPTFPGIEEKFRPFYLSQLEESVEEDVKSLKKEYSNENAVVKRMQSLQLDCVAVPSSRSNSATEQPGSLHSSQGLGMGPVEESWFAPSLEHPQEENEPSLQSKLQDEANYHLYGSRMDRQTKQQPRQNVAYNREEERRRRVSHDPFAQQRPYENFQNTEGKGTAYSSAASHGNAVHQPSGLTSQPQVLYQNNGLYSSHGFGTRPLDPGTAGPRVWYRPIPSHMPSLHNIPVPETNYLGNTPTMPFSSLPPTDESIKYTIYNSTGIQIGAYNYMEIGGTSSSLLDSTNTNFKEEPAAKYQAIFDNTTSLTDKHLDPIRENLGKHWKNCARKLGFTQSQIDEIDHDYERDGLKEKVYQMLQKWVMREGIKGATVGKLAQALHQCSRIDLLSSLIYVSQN

SMILES	observed	technique	tested at	remaining binding [%]
O=C(c1ccc(Nc2ncc(Cl)c(-c3cc4ccccc4s3)n2)cc1)N1CCC(N2CCCC2)CC1	binding	competition with immobilised ligand	1 µM	2.5
CCCOc1ccc([C@@H]2[C@@H](C(=O)O)[C@H](c3ccc4c(c3)OCO4)CN2CC(=O)Nc2c(CC)cccc2CC)cc1	cell-free assay	competition with immobilised ligand	1 µM	55
c1cncc(-c2cccc(Nc3nccc(NC4CCCCC4)n3)c2)c1	binding	competition with immobilised ligand	10 µM	98
CN(C)c1nccc(-c2cnn3ncccc23)n1	binding		1 µM	98
Nc1ncc2c(n1)-c1c([nH]c3ccc(C#CC4CC4)cc13)CCCC2	binding	competition with immobilised ligand	1 µM	100
CN(C)c1ncnc(-c2ccc3nc(Nc4cc(CN5CCN(C(=O)CC(F)(F)F)CC5)ccn4)[nH]c3c2)c1Cl	cell-free assay	competition with immobilised ligand	1 µM	93
CN(CCCC(F)(F)F)c1nccc(-c2cnn3ncccc23)n1	binding		1 µM	97
O=C(N1CCS(=O)(=O)CC1)N1C[C@H](c2ccc(OC(F)(F)F)cc2)C[C@H](c2nc(C3CC3)no2)C1	cell-free assay	competition with immobilised ligand	1 µM	100
COc1ccnn2ncc(-c3ccnc(N(C)C)n3)c12	binding		1 µM	96
O=C(Nc1c[nH]nc1C(=O)NC1CCNCC1)c1cc(F)cc(F)c1	binding	competition with immobilised ligand	1 µM	100
CN(c1nccc(-c2cnn3ncccc23)n1)C1CC1	binding		1 µM	100
O=C(Nc1ccc(Oc2ccc(F)cc2)cc1)N1CCc2ncccc2[C@H]1c1ccc(F)cc1	cell-free assay	competition with immobilised ligand	1 µM	100
O=C(c1ccc(Nc2nccc(-c3cc4ccccc4s3)n2)cc1)N1CCC(N2CCCC2)CC1	binding	competition with immobilised ligand	1 µM	23
COc1cnc(Nc2cccc(S(N)(=O)=O)c2)nc1N1CCN(c2ccccc2)CC1	binding	competition with immobilised ligand	1 µM	100
CCCCN(CCCC)C(=O)CN1C[C@@H](c2cc(OC)c3c(c2)OCO3)[C@H](C(=O)O)[C@H]1CC(C)(C)CCC	cell-free assay	competition with immobilised ligand	1 µM	100
FC(F)(F)Oc1cccc(-c2cnc3ccc(-c4ccncc4)nn23)c1	binding	competition with immobilised ligand	5 µM	81
Cc1c(C(=O)O)cc(-c2ccc(C3CCNCC3)cc2)c2ccc(-c3ccc(C(F)(F)F)cc3)cc12	binding	competition with immobilised ligand	1 µM	100
Cc1cnc(Nc2ccc(C(=O)N3CCC(N4CCCC4)CC3)cc2)nc1-c1cc2ccccc2s1	binding	competition with immobilised ligand	1 µM	1
